Experimental data of several laboratories.
Each line is one published result; the experiments were not run side by side.
Observed: metabolic stability
Host: human
Medium: liver microsomes

O=c1c2c([nH]c3ccc(Oc4ccc(OC(F)(F)F)cc4)cc13)CCCC2 — microsomal CLint (1 µM, pH 7.4): 55.3 µL/min/mg
Cc1ccc(C(C)(C)c2ccc(NC(=O)CN(C)c3ccccc3N3CCCC3=O)cc2)cc1 — microsomal CLint: 263 µL/min/mg
CONC(=O)N1CCC[C@H](C(=O)NCc2nc(-c3ccccc3)cs2)C1 — microsomal CLint (0.5 µM): 7.3 µL/min/mg
CC1(C)NC(=O)N(c2ccc(F)c(Br)c2)C1=O — microsomal CLint: < 7 µL/min/mg
CNc1ccc(C(N)=O)cn1 — microsomal CLint (1 µM, pH 7.4): < 3 µL/min/mg
O=c1c2ccc(OCc3cccc(OC(F)(F)F)c3)cc2[nH]c2cc(Cl)cc(F)c12 — microsomal CLint (1 µM, pH 7.4): 16.1 µL/min/mg
Cc1ccc(Oc2ccc(NC(=O)CNc3ccccc3-n3cncn3)cc2)cc1 — microsomal CLint: 98 µL/min/mg
O=C1NC2(CCS(=O)(=O)CC2)C(=O)N1c1ccc(F)c(C(F)(F)F)c1 — microsomal CLint: < 7 µL/min/mg
COCC(=O)N1CCC[C@H](C(=O)NCc2nc(-c3cccnc3)cs2)C1 — microsomal CLint (0.5 µM): < 7 µL/min/mg
COc1cc(NC(=O)Cn2ccc3ccc(-c4cnn(C)c4)cc32)cc(OC)c1OC — microsomal CLint: 62 µL/min/mg
CCS(=O)(=O)N1CCC2(CC1)NC(=O)N(c1ccc(F)c(C(F)(F)F)c1)C2=O — microsomal CLint: < 7 µL/min/mg
Cc1cc2c(C(=O)O)cccc2n1-c1nc2c(c(NCc3ccccc3)n1)CCCN2 — microsomal CLint (1 µM, pH 7.4): 9.07 µL/min/mg
Cc1[nH]c(C)c(S(=O)(=O)Nc2ccc(C(F)(F)F)c(Cl)c2)c1C(=O)N1CCC(F)(F)C1 — microsomal CLint: 68 µL/min/mg
Cc1ccc(N(C)c2ccc(NC(=O)CN(C)c3ccccc3N3CCCC3=O)cn2)cc1 — microsomal CLint: 216 µL/min/mg
O=C(NCc1nc(-c2ccccc2)cs1)[C@H]1CCCN(C(=O)[C@H]2CCCO2)C1 — microsomal CLint (0.5 µM): 35 µL/min/mg
CC(C)N(c1ccc(C#N)cc1)c1ccc(NC(=O)CN(C)c2ccccc2N2CCCC2=O)cn1 — microsomal CLint: 309 µL/min/mg
Cc1ccc(Nc2cnnc3ccc(-c4ccc(N5CCCN(C)CC5)cc4)cc23)cn1 — microsomal CLint: 75 µL/min/mg
O=C(O)Cc1ccccc1Nc1c(Cl)cccc1Cl — microsomal CLint (2 µM, pH 7.4): 201 µL/min/mg
Cc1ccc(Oc2ccc(NC(=O)CNc3ccccc3N3CCCC3=O)cc2)cc1 — microsomal CLint: 102 µL/min/mg
N#Cc1ccc(-c2csc(CNC(=O)[C@H]3CCCN(C(=O)COC4CC4)C3)n2)cc1 — microsomal CLint (0.5 µM): 49 µL/min/mg
CC(C)N(c1ccc(Cl)c(F)c1)c1ccc(NC(=O)CN(C)c2ccccc2N2CCCC2=O)cn1 — microsomal CLint: 287 µL/min/mg
O=c1c2ccc(Oc3ccc(OC(F)(F)F)cc3)cc2[nH]c2ccc(F)c(Cl)c12 — microsomal CLint (1 µM, pH 7.4): 7.54 µL/min/mg
CC1(C)NC(=O)N(c2ccc(F)c(F)c2)C1=O — microsomal CLint: < 7 µL/min/mg
c1ccc(Oc2ccc(Nc3c4c(nc5ccccc35)CCC4)cc2)cc1 — microsomal CLint (0.5 µM): 31 µL/min/mg
Cc1[nH]c(C)c(S(=O)(=O)Nc2ccc(C(F)(F)F)c(Cl)c2)c1C(=O)N(C)C — microsomal CLint: 79 µL/min/mg
Cc1ccc(Oc2ccc(NC(=O)CN(C)c3ccccc3N3CCCC3=O)cc2)cc1 — microsomal CLint: 383 µL/min/mg
Cc1ccc(Nc2cnnc3ccc(-c4ccc(N5CCN(C)CC5)cc4)cc23)cn1 — microsomal CLint: 36 µL/min/mg
CC1(C)NC(=O)N(c2ccc3c(c2)OC(F)(F)O3)C1=O — microsomal CLint: < 7 µL/min/mg
CN(C)CCOc1ccc2c(=O)c3c([nH]c2c1)CCCC3 — microsomal CLint (1 µM, pH 7.4): 8.08 µL/min/mg
CCN(CC)CCNC(=O)c1c(C)[nH]c(/C=C2\C(=O)Nc3ccc(F)cc32)c1C — microsomal CLint (1 µM, pH 7.4): 25.6 µL/min/mg
CC1(C(F)F)NC(=O)N(c2ccc(F)c(C(F)(F)F)c2)C1=O (stereo not drawn) — microsomal CLint: < 7 µL/min/mg
O=c1c2c([nH]c3cc(Nc4ccc(OC(F)(F)F)cc4)ccc13)CCCC2 — microsomal CLint (1 µM, pH 7.4): 67 µL/min/mg
CC1(C)NC(=O)N(c2ccc(F)c(CC(F)(F)F)c2)C1=O — microsomal CLint: < 7 µL/min/mg
COc1ccc(Oc2ccc3c(=O)c4c(F)cc(Cl)cc4[nH]c3c2)cc1 — microsomal CLint (1 µM, pH 7.4): 12.3 µL/min/mg
CC(C)NCCOCC(=O)N1CCC[C@H](C(=O)NCc2nc(-c3ccc(C(F)(F)F)cc3)cs2)C1 — microsomal CLint (0.5 µM): 13 µL/min/mg
COc1ccc(Cn2cc(CO[C@@H]3O[C@H]4[C@H](OC[C@H]4O)[C@H]3O)nn2)cc1 — microsomal CLint: < 14.4 µL/min/mg
COCC(=O)N1CCC[C@H](C(=O)NCc2nc(-c3ccc(C(F)(F)F)cc3)cs2)C1 — microsomal CLint (0.5 µM): 37 µL/min/mg
O=c1c2c(F)cc(Cl)cc2[nH]c2cccc(Oc3ccc(OC(F)(F)F)cc3)c12 — microsomal CLint (1 µM, pH 7.4): 5.86 µL/min/mg
CCOc1ccc(-c2csc(CNC(=O)[C@H]3CCCN(C(=O)COC)C3)n2)cc1 — microsomal CLint (0.5 µM): 24 µL/min/mg
CCCCCCOc1ccc2c(=O)c3c([nH]c2c1)CCCC3 — microsomal CLint (1 µM, pH 7.4): 92.2 µL/min/mg
CCONC(=O)N1CCC[C@H](C(=O)N[C@H](C)c2nc(-c3ccc(C#N)cc3)cs2)C1 — microsomal CLint (0.5 µM): 17 µL/min/mg
CCCCCCCCCCCCCCCC(=O)NCCOC(=O)C[C@@H](CN)CC(C)C — microsomal CLint (1 µM, pH 7.4): 22.9 µL/min/mg
